Data: ChEMBL document CHEMBL4190262, “Tuning of β-glucosidase and α-galactosidase inhibition by generation and in situ screening of a library of pyrrolidine-triazole hybrid molecules” (Eur J Med Chem, 2017)
Activity calls are given as the source filed them.

Legend:
[1] = biological target: Beta-galactosidase (Escherichia coli) (UniProt Q8VNN2); test: Inhibition of Escherichia coli beta-galactosidase at 1 mM using p-nitrophenyl glycopyranoside preincubated for 5 mins followed by substrate addition measured after 20 mins by visible absorption spectroscopic method relative to control
Sequence of Beta-galactosidase (Escherichia coli) (Q8VNN2 whole entry, looked up): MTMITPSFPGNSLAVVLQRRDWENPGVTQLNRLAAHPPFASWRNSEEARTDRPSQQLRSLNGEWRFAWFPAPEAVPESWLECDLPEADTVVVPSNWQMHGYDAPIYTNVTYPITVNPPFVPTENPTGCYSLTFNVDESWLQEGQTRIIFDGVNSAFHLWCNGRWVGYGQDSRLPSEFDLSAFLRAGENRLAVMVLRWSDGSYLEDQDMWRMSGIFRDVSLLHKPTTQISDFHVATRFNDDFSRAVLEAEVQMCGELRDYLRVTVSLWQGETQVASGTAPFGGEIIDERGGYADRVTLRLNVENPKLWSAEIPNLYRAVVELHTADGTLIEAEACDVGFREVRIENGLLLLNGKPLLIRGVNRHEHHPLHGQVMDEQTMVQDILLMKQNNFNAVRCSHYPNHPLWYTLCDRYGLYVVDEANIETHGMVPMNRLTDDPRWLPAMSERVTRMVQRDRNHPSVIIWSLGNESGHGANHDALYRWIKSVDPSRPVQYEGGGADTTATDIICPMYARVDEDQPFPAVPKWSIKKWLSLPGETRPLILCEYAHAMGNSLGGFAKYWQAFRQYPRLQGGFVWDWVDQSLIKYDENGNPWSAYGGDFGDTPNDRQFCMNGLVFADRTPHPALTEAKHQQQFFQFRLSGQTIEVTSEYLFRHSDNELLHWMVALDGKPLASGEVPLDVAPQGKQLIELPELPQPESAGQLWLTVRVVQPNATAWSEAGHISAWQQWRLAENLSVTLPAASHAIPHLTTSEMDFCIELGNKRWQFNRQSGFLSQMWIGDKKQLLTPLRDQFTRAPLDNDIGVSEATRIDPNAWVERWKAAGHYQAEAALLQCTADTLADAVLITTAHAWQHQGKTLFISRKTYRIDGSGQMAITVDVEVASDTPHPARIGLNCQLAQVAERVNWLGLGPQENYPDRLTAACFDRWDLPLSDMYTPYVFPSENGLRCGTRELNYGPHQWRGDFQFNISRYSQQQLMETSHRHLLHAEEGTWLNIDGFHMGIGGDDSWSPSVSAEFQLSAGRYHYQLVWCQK
Method in brief: (§1)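 Test compound at 1 mM in well. Mix: 0.01–0.5 units/mL enzyme plus 10 mM p-nitrophenyl glycopyranoside (aqueous solution), buffered to the enzyme's optimal pH. Enzyme and inhibitor preincubated 5 min at rt. Substrate then added and incubated 20 min at 37 °C. Stopped with sodium borate (pH 9.8). p-Nitrophenolate read at 405 nm. Duplicates averaged.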

Bos taurus = organism: Bos taurus; test: Inhibition of bovine kidney alpha-L-fucosidase at 1 mM using p-nitrophenyl glycopyranoside preincubated for 5 mins followed by substrate addition measured after 20 mins by visible absorption spectroscopic method relative to control; method in brief: as §1
[2] = Inhibition of bovine kidney alpha-L-fucosidase using p-nitrophenyl glycopyranoside preincubated for 5 mins followed by substrate addition measured after 20 mins by visible absorption spectroscopic method; set-up: species or system Bos taurus
[3] = biological target: Alpha-galactosidase (Coffea arabica) (UniProt Q42656); test: Inhibition of coffee beans alpha-galactosidase at 1 mM using p-nitrophenyl glycopyranoside preincubated for 5 mins followed by substrate addition measured after 20 mins by visible absorption spectroscopic method relative to control; method in brief: as §1
Sequence of Alpha-galactosidase (Coffea arabica) (Q42656 16-378 limits assumed): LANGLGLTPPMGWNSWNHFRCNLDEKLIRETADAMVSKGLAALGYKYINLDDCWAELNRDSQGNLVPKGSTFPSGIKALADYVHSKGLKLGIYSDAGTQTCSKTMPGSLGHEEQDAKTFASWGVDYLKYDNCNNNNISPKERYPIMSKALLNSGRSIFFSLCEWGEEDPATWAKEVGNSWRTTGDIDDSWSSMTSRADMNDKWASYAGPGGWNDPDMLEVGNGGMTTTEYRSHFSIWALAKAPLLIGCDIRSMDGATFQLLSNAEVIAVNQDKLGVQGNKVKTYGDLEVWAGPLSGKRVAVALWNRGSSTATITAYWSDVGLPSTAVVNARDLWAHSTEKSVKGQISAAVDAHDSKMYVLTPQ

[4] = biological target: T1, Beta-galactosidase (Aspergillus oryzae) (UniProt B7VU80); test: Inhibition of Aspergillus oryzae beta-galactosidase at 1 mM using p-nitrophenyl glycopyranoside preincubated for 5 mins followed by substrate addition measured after 20 mins by visible absorption spectroscopic method relative to control; method in brief: as §1
T1 sequence (whole entry): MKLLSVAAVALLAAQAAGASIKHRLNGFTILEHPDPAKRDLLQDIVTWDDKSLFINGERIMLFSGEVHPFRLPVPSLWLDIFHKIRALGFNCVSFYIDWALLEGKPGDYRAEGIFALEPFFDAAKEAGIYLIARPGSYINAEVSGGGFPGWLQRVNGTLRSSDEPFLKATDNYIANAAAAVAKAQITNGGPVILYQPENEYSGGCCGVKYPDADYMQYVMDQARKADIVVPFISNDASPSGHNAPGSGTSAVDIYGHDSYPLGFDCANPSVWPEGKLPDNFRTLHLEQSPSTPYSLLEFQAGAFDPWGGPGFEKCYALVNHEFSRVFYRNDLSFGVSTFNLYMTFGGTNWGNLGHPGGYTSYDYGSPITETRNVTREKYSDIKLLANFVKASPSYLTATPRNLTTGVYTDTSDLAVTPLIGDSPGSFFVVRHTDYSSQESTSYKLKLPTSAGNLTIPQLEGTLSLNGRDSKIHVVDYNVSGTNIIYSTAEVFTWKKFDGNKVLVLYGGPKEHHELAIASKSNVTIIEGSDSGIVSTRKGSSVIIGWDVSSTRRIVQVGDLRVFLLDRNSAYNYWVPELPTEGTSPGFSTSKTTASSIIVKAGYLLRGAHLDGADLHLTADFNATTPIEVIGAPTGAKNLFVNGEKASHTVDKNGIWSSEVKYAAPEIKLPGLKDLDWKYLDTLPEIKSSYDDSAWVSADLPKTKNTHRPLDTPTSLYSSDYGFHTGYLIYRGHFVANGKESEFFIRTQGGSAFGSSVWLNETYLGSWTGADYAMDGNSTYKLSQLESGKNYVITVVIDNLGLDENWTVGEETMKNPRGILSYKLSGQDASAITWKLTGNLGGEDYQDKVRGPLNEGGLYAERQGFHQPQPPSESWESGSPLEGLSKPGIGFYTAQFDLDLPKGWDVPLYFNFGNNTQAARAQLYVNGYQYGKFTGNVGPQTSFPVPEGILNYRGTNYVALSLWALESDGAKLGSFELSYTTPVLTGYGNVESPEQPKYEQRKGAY

Saccharomyces cerevisiae = test: Inhibition of yeast alpha glucosidase at 1 mM using p-nitrophenyl glycopyranoside preincubated for 5 mins followed by substrate addition measured after 20 mins by visible absorption spectroscopic method relative to control; method in brief: as §1
Oryza sativa = test: Inhibition of rice alpha-glucosidase at 1 mM using p-nitrophenyl glycopyranoside preincubated for 5 mins followed by substrate addition measured after 20 mins by visible absorption spectroscopic method relative to control; method in brief: as §1
Aspergillus niger = test: Inhibition of Aspergillus niger amyloglucosidase at 1 mM using p-nitrophenyl glycopyranoside preincubated for 5 mins followed by substrate addition measured after 20 mins by visible absorption spectroscopic method relative to control; method in brief: as §1
Prunus dulcis = test: Inhibition of almond beta-glucosidase at 1 mM using p-nitrophenyl glycopyranoside preincubated for 5 mins followed by substrate addition measured after 20 mins by visible absorption spectroscopic method relative to control; method in brief: as §1
[5] = biological target: T2, Alpha-mannosidase (Canavalia ensiformis) (UniProt C0HJB3); test: Inhibition of jack bean alpha-mannosidase at 1 mM using p-nitrophenyl glycopyranoside preincubated for 5 mins followed by substrate addition measured after 20 mins by visible absorption spectroscopic method relative to control; method in brief: as §1
T2 sequence (whole entry): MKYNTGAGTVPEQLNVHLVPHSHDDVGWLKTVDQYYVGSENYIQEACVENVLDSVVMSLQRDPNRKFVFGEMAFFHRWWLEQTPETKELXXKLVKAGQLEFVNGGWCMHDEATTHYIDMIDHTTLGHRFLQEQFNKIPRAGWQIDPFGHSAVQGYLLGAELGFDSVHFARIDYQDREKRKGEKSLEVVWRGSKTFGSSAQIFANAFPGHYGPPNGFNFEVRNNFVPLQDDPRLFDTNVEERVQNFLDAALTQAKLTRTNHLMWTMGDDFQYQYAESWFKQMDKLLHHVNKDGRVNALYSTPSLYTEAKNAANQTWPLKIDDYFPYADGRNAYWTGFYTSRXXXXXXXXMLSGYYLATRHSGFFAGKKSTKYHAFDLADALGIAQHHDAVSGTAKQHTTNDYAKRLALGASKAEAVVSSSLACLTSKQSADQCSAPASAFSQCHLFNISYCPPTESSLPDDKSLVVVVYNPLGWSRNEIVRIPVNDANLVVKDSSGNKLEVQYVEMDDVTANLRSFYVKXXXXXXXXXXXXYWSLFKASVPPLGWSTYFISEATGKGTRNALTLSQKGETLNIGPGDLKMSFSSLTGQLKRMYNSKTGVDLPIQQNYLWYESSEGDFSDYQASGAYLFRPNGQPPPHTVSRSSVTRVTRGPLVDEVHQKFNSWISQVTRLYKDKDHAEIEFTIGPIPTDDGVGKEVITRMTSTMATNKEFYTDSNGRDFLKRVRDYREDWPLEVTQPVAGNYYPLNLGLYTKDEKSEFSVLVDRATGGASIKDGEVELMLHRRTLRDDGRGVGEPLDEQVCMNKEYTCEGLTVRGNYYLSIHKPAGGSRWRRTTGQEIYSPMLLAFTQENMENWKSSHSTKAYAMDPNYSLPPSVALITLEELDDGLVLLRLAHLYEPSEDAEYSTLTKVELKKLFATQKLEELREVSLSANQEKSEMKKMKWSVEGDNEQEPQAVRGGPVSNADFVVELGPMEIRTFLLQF

Cornu aspersum = test: Inhibition of snail beta-mannosidase at 1 mM using p-nitrophenyl glycopyranoside preincubated for 5 mins followed by substrate addition measured after 20 mins by visible absorption spectroscopic method relative to control; method in brief: as §1
Canavalia ensiformis = test: Inhibition of jack bean beta-N-acetylglucosaminidase at 1 mM using p-nitrophenyl glycopyranoside preincubated for 5 mins followed by substrate addition measured after 20 mins by visible absorption spectroscopic method relative to control; method in brief: as §1

O[C@@H]1[C@H](O)CN[C@@H]1c1cn(Cc2ccccc2)nn1
inactive: inhibition [1] | inhibition [3] | inhibition [4] | inhibition (Saccharomyces cerevisiae) | inhibition (Oryza sativa) | inhibition (Aspergillus niger) | inhibition (Prunus dulcis) | inhibition [5] | inhibition (Cornu aspersum) | inhibition (Canavalia ensiformis)
168 µM: IC50 [2]
84%: inhibition (Bos taurus)
